The source made the active and inactive calls. The rule behind the calls is not given here.
Tests used:
CCRF-CEM = experiment: Cytostatic activity against human CEM cells assessed as inhibition of proliferation after 72 hrs by Coulter cell counting method; format: functional, cell-based
How it was run: (§1)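 (5–7.5) × 10⁴ tumor cells per well were exposed to test compound at 37 °C in humidified CO₂. Incubation ran 48 h for L1210 and 72 h for CEM and HeLa. Cells were then counted in a Coulter counter. IC₅₀ is the concentration that inhibits cell proliferation by 50%.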

L1210 = experiment: Cytostatic activity against mouse L1210 cells assessed as inhibition of proliferation after 48 hrs by Coulter cell counting method; format: functional, cell-based; settings: L1210, 48 h; how it was run: as §1
HeLa = experiment: Cytostatic activity against human HeLa cells assessed as inhibition of proliferation after 72 hrs by Coulter cell counting method; format: functional, cell-based; how it was run: as §1
Felid alphaherpesvirus 1 = experiment: Antiviral activity against Feline herpesvirus 1 infected in HEL cells assessed as inhibition of virus-induced cytopathogenicity; format: functional, organism-based
How it was run: (§2)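 Confluent host-cell monolayers in 96-well plates were inoculated with 100 CCID₅₀ of virus while exposed to a range of test compound concentrations. Cytopathic effect was scored once it was complete in untreated infected controls. EC₅₀ is the concentration that reduces virus-induced cytopathogenicity by 50%.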

[1] = test system: Vesicular stomatitis virus; experiment: Antiviral activity against Vesicular stomatitis virus infected in HeLa cells assessed as inhibition of virus-induced cytopathogenicity; format: functional, organism-based
How it was run: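 HeLa cell monolayers (confluent) were infected with 100 CCID50 of VSV in the presence of serial compound concentrations. Viral cytopathicity was read when complete in untreated infected controls. EC50 is the concentration that reduced virus-induced cytopathogenicity by 50%.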

[2] = test system: Respiratory syncytial virus; experiment: Antiviral activity against Respiratory syncytial virus infected in HeLa cells assessed as inhibition of virus-induced cytopathogenicity; format: functional, organism-based; how it was run: as §2

SMILES	IC50 (CCRF-CEM)	IC50 (L1210)	IC50 (HeLa)	also measured
Cn1cnc2c1c(=O)n(Cc1cn(C[C@@H]3OC(C)(C)O[C@H]3[C@@H](O)P(=O)(OCc3ccccc3)OCc3ccccc3)nn1)c(=O)n2C	142 µM	145 µM	> 200 µM	–
O=c1cnn(Cc2cn(C[C@H](OCc3ccccc3)[C@H](O)P(=O)(OCc3ccccc3)OCc3ccccc3)nn2)c(=O)[nH]1	81 µM	71 µM	122 µM	–
Cc1cn(Cc2cn(C[C@H](O)[C@@H](O)P(=O)(O)O)nn2)c(=O)[nH]c1=O	> 200 µM	> 200 µM	> 200 µM	–
O=c1ccn(Cc2cn(C[C@H](OCc3ccccc3)[C@@H](O)P(=O)(OCc3ccccc3)OCc3ccccc3)nn2)c(=O)[nH]1	> 200 µM	> 200 µM	> 200 µM	–
O=c1ccccn1Cc1cn(C[C@H](OCc2ccccc2)[C@H](O)P(=O)(OCc2ccccc2)OCc2ccccc2)nn1	101 µM	76 µM	28 µM	–
CCOP(=O)(CCCn1cc(Cn2c(=O)n(C(=O)c3ccccc3)c(=O)c3ccccc32)nn1)OCC	–	–	–	EC50 (Felid alphaherpesvirus 1; Felid alphaherpesvirus 1, HEL): 24 µM
Nc1ncnc2c1ncn2Cc1cn(C[C@H](OCc2ccccc2)[C@H](O)P(=O)(OCc2ccccc2)OCc2ccccc2)nn1	76 µM	46 µM	80 µM	–
CC1(C)O[C@@H]([C@@H](O)P(=O)(OCc2ccccc2)OCc2ccccc2)[C@H](Cn2cc(Cn3cnc4c(N)ncnc43)nn2)O1	> 200 µM	> 200 µM	–	–
O=C(c1ccccc1)n1c(=O)c2ccccc2n(Cc2cn(C[C@H](OCc3ccccc3)[C@@H](O)P(=O)(OCc3ccccc3)OCc3ccccc3)nn2)c1=O	4.7 µM	4.1 µM	7.1 µM	inhibition [1]: inactive; inhibition [2]: inactive
Cn1cnc2c1c(=O)n(Cc1cn(C[C@H](OCc3ccccc3)[C@H](O)P(=O)(OCc3ccccc3)OCc3ccccc3)nn1)c(=O)n2C	68 µM	58 µM	76 µM	–
Cn1cnc2c1c(=O)n(Cc1cn(C[C@H]3OC(C)(C)O[C@H]3[C@@H](O)P(=O)(OCc3ccccc3)OCc3ccccc3)nn1)c(=O)n2C	115 µM	86 µM	> 200 µM	–
CC1(C)O[C@@H]([C@@H](O)P(=O)(OCc2ccccc2)OCc2ccccc2)[C@H](Cn2cc(Cn3ccc(=O)[nH]c3=O)nn2)O1	> 200 µM	> 200 µM	118 µM	–
O=c1ccn(Cc2cn(C[C@H](OCc3ccccc3)[C@H](O)P(=O)(OCc3ccccc3)OCc3ccccc3)nn2)c(=O)[nH]1	91 µM	86 µM	66 µM	inhibition (Felid alphaherpesvirus 1): inactive
CC(=O)Nc1ccn(Cc2cn(C[C@H]3OC(C)(C)O[C@H]3[C@@H](O)P(=O)(OCc3ccccc3)OCc3ccccc3)nn2)c(=O)n1	> 200 µM	> 200 µM	> 200 µM	–
CC(=O)Nc1ccn(Cc2cn(C[C@H](OCc3ccccc3)[C@@H](O)P(=O)(OCc3ccccc3)OCc3ccccc3)nn2)c(=O)n1	169 µM	153 µM	> 200 µM	–
Cn1c(=O)c2c(ncn2Cc2cn(C[C@H]3OC(C)(C)O[C@H]3[C@@H](O)P(=O)(OCc3ccccc3)OCc3ccccc3)nn2)n(C)c1=O	> 200 µM	> 200 µM	> 200 µM	–
CC(=O)c1cn(Cc2cn(C[C@H](OCc3ccccc3)[C@H](O)P(=O)(OCc3ccccc3)OCc3ccccc3)nn2)c2ccccc12	16 µM	15 µM	13 µM	–
CC1(C)O[C@@H]([C@@H](O)P(=O)(OCc2ccccc2)OCc2ccccc2)[C@@H](Cn2cc(Cn3ccc(=O)[nH]c3=O)nn2)O1	> 200 µM	> 200 µM	> 200 µM	–

SMILES	IC50 (CCRF-CEM)	IC50 (L1210)	IC50 (HeLa)	also measured
O=c1ccccn1Cc1cn(C[C@H](OCc2ccccc2)[C@@H](O)P(=O)(OCc2ccccc2)OCc2ccccc2)nn1	90 µM	63 µM	45 µM	–
Cn1c(=O)c2c(nc(Cl)n2Cc2cn(C[C@H](OCc3ccccc3)[C@H](O)P(=O)(OCc3ccccc3)OCc3ccccc3)nn2)n(C)c1=O	25 µM	22 µM	86 µM	–
Cn1c(=O)c2c(nc(Cl)n2Cc2cn(C[C@H](OCc3ccccc3)[C@@H](O)P(=O)(OCc3ccccc3)OCc3ccccc3)nn2)n(C)c1=O	27 µM	70 µM	> 200 µM	–
Cc1cn(Cc2cn(C[C@@H]3OC(C)(C)O[C@H]3[C@@H](O)P(=O)(OCc3ccccc3)OCc3ccccc3)nn2)c(=O)[nH]c1=O	> 200 µM	139 µM	107 µM	–
NC(=O)c1ncn([C@@H]2O[C@H](CO)[C@@H](O)[C@H]2O)n1 [RIBAVIRIN]	–	–	–	EC50 [1]: 17 µM
Cn1c(=O)c2c(nc(Cl)n2Cc2cn(C[C@@H]3OC(C)(C)O[C@H]3[C@@H](O)P(=O)(OCc3ccccc3)OCc3ccccc3)nn2)n(C)c1=O	> 200 µM	> 200 µM	> 200 µM	–
Cn1c(=O)c2c(ncn2Cc2cn(C[C@H](OCc3ccccc3)[C@H](O)P(=O)(OCc3ccccc3)OCc3ccccc3)nn2)n(C)c1=O	72 µM	56 µM	83 µM	–
Cn1cnc2c1c(=O)n(Cc1cn(C[C@H](OCc3ccccc3)[C@@H](O)P(=O)(OCc3ccccc3)OCc3ccccc3)nn1)c(=O)n2C	82 µM	71 µM	78 µM	–
Cc1cn(Cc2cn(C[C@H](OCc3ccccc3)[C@H](O)P(=O)(OCc3ccccc3)OCc3ccccc3)nn2)c(=O)[nH]c1=O	83 µM	85 µM	64 µM	–
CC1(C)O[C@@H]([C@@H](O)P(=O)(OCc2ccccc2)OCc2ccccc2)[C@@H](Cn2cc(Cn3cnc4c(N)ncnc43)nn2)O1	140 µM	98 µM	> 200 µM	–
CC(=O)Nc1ccn(Cc2cn(C[C@@H]3OC(C)(C)O[C@H]3[C@@H](O)P(=O)(OCc3ccccc3)OCc3ccccc3)nn2)c(=O)n1	> 200 µM	> 200 µM	> 200 µM	–
O=C(c1ccccc1)n1c(=O)ccn(Cc2cn(C[C@H](OCc3ccccc3)[C@@H](O)P(=O)(OCc3ccccc3)OCc3ccccc3)nn2)c1=O	21 µM	26 µM	76 µM	EC50 [1]: 9 µM; EC50 ([2]; human respiratory syncytial virus): 12 µM
Nc1ncnc2c1ncn2Cc1cn(C[C@H](OCc2ccccc2)[C@@H](O)P(=O)(OCc2ccccc2)OCc2ccccc2)nn1	78 µM	66 µM	81 µM	–
Cn1c(=O)c2c(ncn2Cc2cn(C[C@H](OCc3ccccc3)[C@@H](O)P(=O)(OCc3ccccc3)OCc3ccccc3)nn2)n(C)c1=O	71 µM	71 µM	79 µM	–
CC(=O)c1cn(Cc2cn(C[C@H](OCc3ccccc3)[C@@H](O)P(=O)(OCc3ccccc3)OCc3ccccc3)nn2)c2ccccc12	> 200 µM	> 200 µM	> 200 µM	–
CC(=O)Nc1ccn(Cc2cn(C[C@H](OCc3ccccc3)[C@H](O)P(=O)(OCc3ccccc3)OCc3ccccc3)nn2)c(=O)n1	82 µM	96 µM	160 µM	–
Cc1cn(Cc2cn(C[C@H]3OC(C)(C)O[C@H]3[C@@H](O)P(=O)(OCc3ccccc3)OCc3ccccc3)nn2)c(=O)[nH]c1=O	> 200 µM	122 µM	> 200 µM	–
O=C(c1ccccc1)n1c(=O)ccn(Cc2cn(C[C@H](O)[C@@H](O)P(=O)(O)O)nn2)c1=O	> 200 µM	> 200 µM	> 200 µM	–

Reference: ChEMBL document CHEMBL3352515, “Design, synthesis, antiviral and cytostatic activity of ω-(1H-1,2,3-triazol-1-yl)(polyhydroxy)alkylphosphonates as acyclic nucleotide analogues” (Bioorg Med Chem, 2014)
